High-throughput results from PubChem.
hERG rescue: shields human hERG channel from block by proarrhythmic agents; actives 0.51% (n = 310,000); activation (rescue from dofetilide block), less the hit threshold, % at 10 µM; Q12809; CHO-hERG, FluxOR thallium flux, dofetilide IC70 present;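 active = activation above the mean of controls blocked by dofetilide plus 5 SD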;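 note: thallium influx through hERG after potassium depolarization seen as dye fluorescence rise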
Target sequence (Q12809 whole entry, looked up): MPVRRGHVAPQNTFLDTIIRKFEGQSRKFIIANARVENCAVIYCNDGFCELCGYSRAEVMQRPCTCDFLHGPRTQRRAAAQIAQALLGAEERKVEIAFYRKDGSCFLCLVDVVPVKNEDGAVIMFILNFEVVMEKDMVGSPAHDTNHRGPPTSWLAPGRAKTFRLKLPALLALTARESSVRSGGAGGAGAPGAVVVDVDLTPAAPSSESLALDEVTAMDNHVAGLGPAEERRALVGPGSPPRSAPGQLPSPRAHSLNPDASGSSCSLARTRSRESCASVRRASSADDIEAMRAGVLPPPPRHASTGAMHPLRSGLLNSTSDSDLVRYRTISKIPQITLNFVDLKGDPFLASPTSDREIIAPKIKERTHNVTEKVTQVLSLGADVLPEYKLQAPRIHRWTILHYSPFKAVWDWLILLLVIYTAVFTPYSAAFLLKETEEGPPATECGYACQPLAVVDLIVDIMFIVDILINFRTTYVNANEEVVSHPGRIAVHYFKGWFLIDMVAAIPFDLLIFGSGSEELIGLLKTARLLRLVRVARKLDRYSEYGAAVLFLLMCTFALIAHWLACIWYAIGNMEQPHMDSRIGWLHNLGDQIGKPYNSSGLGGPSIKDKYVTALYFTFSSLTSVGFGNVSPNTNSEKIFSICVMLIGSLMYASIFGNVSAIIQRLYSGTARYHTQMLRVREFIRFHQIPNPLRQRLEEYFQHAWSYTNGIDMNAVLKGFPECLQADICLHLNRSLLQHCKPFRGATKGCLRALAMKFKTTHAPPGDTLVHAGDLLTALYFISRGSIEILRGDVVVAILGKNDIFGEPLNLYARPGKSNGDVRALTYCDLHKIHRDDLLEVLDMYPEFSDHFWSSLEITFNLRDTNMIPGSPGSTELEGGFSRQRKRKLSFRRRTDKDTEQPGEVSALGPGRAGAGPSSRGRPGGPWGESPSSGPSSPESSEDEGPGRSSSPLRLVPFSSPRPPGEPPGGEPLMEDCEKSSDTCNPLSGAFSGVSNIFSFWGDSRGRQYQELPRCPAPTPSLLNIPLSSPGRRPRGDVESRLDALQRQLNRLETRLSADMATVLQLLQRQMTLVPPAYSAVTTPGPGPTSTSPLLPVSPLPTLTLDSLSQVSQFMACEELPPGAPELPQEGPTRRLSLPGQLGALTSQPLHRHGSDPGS
KCNQ1 inh: inhibitors of human KCNQ1 potassium channel; P51787; CHO-K1 KCNQ1, FluxOR thallium flux fluorescence; active compounds read high; B-score at 10 µM; actives 1.3% (n = 310,000);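 active = compounds whose thallium flux B-score, printed positive for inhibition, exceeds three library SD while starting fluorescence stays within three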;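 note: channel opened by potassium depolarization with thallium stimulus after 20 min compound exposure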
KCNK3 block: human KCNK3 channel inhibition, primary screen; O14649; CHO-KCNK3 thallium flux, FluxOR fluorescence; active compounds read low; B-score at 10 µM; actives 0.84% (n = 340,000); AID 602410;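 active = B-score under library mean minus 4 SD, starting fluorescence ratio at most library mean plus 5 SD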;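 note: more negative B-score means stronger inhibition of thallium flux through KCNK3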
KCNK9 block: inhibitors of human KCNK9 two-pore domain potassium channel; B-score at 10 µM; actives 1.2% (n = 310,000); HEK293 KCNK9, FluxOR thallium flux fluorescence; active compounds read low; AID 488922;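 active = ratio B-score over 3 SD below the library mean, with starting fluorescence within 5 SD of its mean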;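 note: negative B-score means less thallium flux so channel inhibition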
Kir21 inh: Kir2.1 (mouse) channel inhibition; P35561; HEK293-Kir2.1, FluxOR thallium flux fluorescence; active compounds read low; B-score at 10 µM; actives 0.85% (n = 310,000);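 active = fluorescence ratio B-score at or below minus 3 SD of library scores, with starting-brightness B-score within 2 SD, cut at about -4.2 in these data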;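 note: channel flux triggered by added potassium and thallium sulfate stimulus; B-score of peak minus minimum fluorescence over baseline after thallium stimulus; more negative B-score means stronger Kir2.1 block with less thallium influx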
KCNQ1 pot: potentiates or activates the human KCNQ1 potassium channel. actives 0.35% (n = 310,000). AID 2648. B-score at 10 µM. CHO-K1 KCNQ1, thallium flux FluxOR fluorescence; active compounds read high;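 active = fluorescence ratio B-score, a plate-corrected score, at least three library SD, with initial intensity B-score within 5 SD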
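System: Stable KCNQ1 CHO-K1 line | Incubation: 90 min dye loading and 20 min compound exposure, both at room temperature | Measure: Ratio B score | Medium: Assay buffer for compound exposure, DMSO matched across wells | Compound dosing: Single-concentration screen | Probe or stimulus: K+/Tl+ depolarizing stimulus | Measured by: Kinetic FluxOR fluorescence, 10 s baseline plus 110 s post-stimulus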
KCNK9 block conf: confirmation of human KCNK9 potassium channel inhibitors. AID 492992. HEK293 KCNK9 cells, FluxOR thallium flux fluorescence. actives 43% (n = 4,900). inhibition, % at 10 µM. shares compounds with KCNK9 block;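 active = thallium signal inhibited by more than 5 SD of the compound-free buffer control wells, on both duplicate plates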
Kir21 sel: selectivity of KCNK9 modulators against mouse Kir2.1; inhibition, % at 10 µM; AID 492993; Kir2.1 cells, FluxOR thallium flux fluorescence; actives 4% (n = 4,900); shares compounds with KCNK9 block;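 active = thallium signal drop more than 5 SD beyond the mean of the no-compound control wells, seen in both duplicate plates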;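 note: signal is fluorescence rise after thallium addition divided by baseline fluorescence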
KCNK9 uninduced: second counter-screen for KCNK9 modulators: effect in non-induced cells; shares compounds with KCNK9 block; actives 40% (n = 4,900); inhibition, % at 10 µM; non-induced KCNK9-HEK293, FluxOR thallium flux; AID 492997;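 active = thallium signal drop beyond 5 SD of the untreated control mean, on both duplicate plates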
Of the large screens only hits and unclear results are named; the others gave an inactive call (follow-up assays come after a bar, where shown). Rows were chosen to be rich in hits. Some 3.7% of all compounds tested hit in one or more screens of this group.

Cc1ccc(-c2[nH]c3ccccc3c2SCCNC(=O)c2cc3ccccc3oc2=O)cc1	KCNQ1 inh 6 | KCNK9 block conf inactive | Kir21 sel inactive | KCNK9 uninduced inactive
CCC(=O)N(C(=O)CC)N1CCN(c2ccncc2S(=O)(=O)N2CCCCC2)CC1	KCNK9 block -9.3 | KCNK9 block conf 42% | Kir21 sel inactive | KCNK9 uninduced 42%
COc1ccccc1N(C(=O)NCc1ccccc1)C1=NCC(C)S1 (stereo not drawn)	none | KCNK9 block conf inactive | Kir21 sel inactive | KCNK9 uninduced inactive
COc1ccc(OC)c(NC(=O)c2cc(OC(C)=O)cc(C(=O)Nc3cc(OC)ccc3OC)c2)c1	KCNK9 block -9.5 | KCNK9 block conf 49% | Kir21 sel inactive | KCNK9 uninduced inactive
CCc1ccc(CN(C)C(=O)CCc2nc3ccccc3n(-c3ccc(OC)cc3)c2=O)cc1	none | KCNK9 block conf inactive | Kir21 sel inactive | KCNK9 uninduced 25%
COc1cccc2cc(-c3cn4ccc(C)cc4n3)c(=O)oc12	none
CC(C)(C)OC(=O)N1CCC(c2c(C(=O)NC3CC3)cnn2-c2ccc(Cl)cc2)CC1	none | KCNK9 block conf inactive | Kir21 sel inactive | KCNK9 uninduced inactive
Cc1cc(C)c(NC(=O)/C(C#N)=C/c2ccc(OCc3ccc(F)cc3)cc2)c(C)c1	none | KCNK9 block conf inactive | Kir21 sel inactive | KCNK9 uninduced inactive
Cc1ccc(C2N(C)c3ccccc3-c3nc4ccccc4n32)o1 (stereo not drawn)	KCNK9 block -11 | KCNK9 block conf 32% | Kir21 sel inactive | KCNK9 uninduced 30%
Cc1ccc(CNc2nc(-c3cccs3)nc3ccccc23)cc1	KCNK9 block -8.8 | KCNK9 block conf 36% | Kir21 sel inactive | KCNK9 uninduced 30%
CCOC(=O)N1CCN(c2nc(-c3ccccc3)c3cc(C)ccc3n2)CC1	none
COc1cccc(/C(C)=N/N=C(\C)c2cccc(OC)c2)c1	KCNK9 block -14 | KCNK9 block conf 60% | Kir21 sel inactive | KCNK9 uninduced inactive
COC(=O)c1ccc(COc2ccccc2/C=C(\C#N)C(=O)Nc2c(C)cc(C)cc2C)cc1	KCNK9 block -16 | KCNK9 block conf 78% | Kir21 sel inactive | KCNK9 uninduced 28%
Nc1c(Cl)ncnc1Nc1ccc(C(=O)O)cc1	none (no result: hERG rescue, KCNQ1 inh, KCNK9 block, Kir21 inh, KCNQ1 pot)
CCCC(C)c1nnc(NC(=O)CCS(=O)(=O)c2ccccc2)s1 (stereo not drawn)	none | KCNK9 block conf inactive | Kir21 sel inactive | KCNK9 uninduced inactive
COC(=O)c1ccc(-c2noc(CN(C)Cc3ccncc3C)n2)cc1	none
O=C(OCC(=O)N1CCc2ccccc21)c1cccc(S(=O)(=O)N2CCCc3ccccc32)c1	none | KCNK9 block conf inactive | Kir21 sel inactive | KCNK9 uninduced inactive
CCN(CC(=O)Nc1ccccc1C(F)(F)F)C(=O)c1ccc(-n2nc(C)c(CCC(=O)OC)c2C)cc1	none (no result: hERG rescue, KCNQ1 inh, KCNK9 block, Kir21 inh, KCNQ1 pot)
CCOC(=O)C1CCCN(C(=O)C(=O)c2cn(CC(=O)N3CCOCC3)c3ccccc23)C1 (stereo not drawn)	none
CCCc1nc(SCC(=O)N2CCCc3ccccc32)c2c(=O)n(C)c(=O)n(C)c2n1	none | KCNK9 block conf inactive | Kir21 sel inactive | KCNK9 uninduced inactive
Cc1ccc2ccc[n+](Cc3ccccc3)c2c1	none
CCOc1ccc(N(CC(=O)Nc2cccc(Br)c2)S(C)(=O)=O)cc1	none
CCc1ccccc1NC(=O)c1ccc(-n2c(C)ccc2C)cc1	KCNK9 block -8.5 | KCNK9 block conf 32% | Kir21 sel inactive | KCNK9 uninduced inactive
CC(C)CCn1c(=O)c2ccccc2n2c(CCC(=O)NCC3CCCO3)nnc12 (stereo not drawn)	none
CCCCn1c(NS(=O)(=O)c2ccc(C)cc2)c(S(=O)(=O)c2ccccc2)c2nc3ccccc3nc21	KCNQ1 pot 9 | KCNK9 block conf inactive | Kir21 sel inactive | KCNK9 uninduced inactive
Nc1nc(COC(=O)C2CCN(C(=O)c3ccc(Cl)cc3)CC2)nc(Nc2ccccc2)n1	none (no result: hERG rescue, KCNQ1 inh, KCNK9 block, Kir21 inh, KCNQ1 pot)
CSc1ccc(C(=O)C2CCCN(C(=O)c3nn(C)c(=O)c4ccccc34)C2)cc1 (stereo not drawn)	none
CCCC(=O)NC(Nc1cccc(C(F)(F)F)c1)C(Cl)(Cl)Cl (stereo not drawn)	KCNQ1 inh 8, KCNK9 block -8.8 | KCNK9 block conf 32% | Kir21 sel inactive | KCNK9 uninduced 26%
N#C/C(=C\c1cn[nH]c1-c1ccccc1)C(=O)NC1CCCCCC1	none | KCNK9 block conf inactive | Kir21 sel inactive | KCNK9 uninduced inactive
O=C(CCCN1C(=O)/C(=C/c2cccc(Br)c2)SC1=S)N1CCOCC1	none | KCNK9 block conf inactive | Kir21 sel inactive | KCNK9 uninduced inactive
C[C@]12CCC[C@H](O1)c1c(cc3c(c1O)C(=O)c1c(O)cc(O)cc1C3=O)O2	KCNQ1 inh 14, KCNK3 block -10, KCNK9 block -12 | KCNK9 block conf 58% | Kir21 sel inactive | KCNK9 uninduced 42%
COc1ccccc1C/C(N)=N/OC(=O)COc1cccc(C)c1	none | KCNK9 block conf inactive | Kir21 sel inactive | KCNK9 uninduced inactive
CCOC(=O)N1CCN(Cc2c(F)cccc2Cl)CC1	none
COc1ccc(CCNC(=O)C(C)Sc2ccc(C)cc2)cc1OC (stereo not drawn)	none
O=c1c(Cc2ccc(Cl)cc2Cl)c(O)ccn1Cc1ccc(Cl)cc1	KCNQ1 inh 8 | KCNK9 block conf inactive | Kir21 sel inactive | KCNK9 uninduced inactive
O=C(CSCc1ccccc1)N1CCN(c2cccc(C(F)(F)F)c2)CC1	none | KCNK9 block conf inactive | Kir21 sel inactive | KCNK9 uninduced inactive
O=C(CSc1ncc(C(F)(F)F)cc1Cl)N1CCN(S(=O)(=O)c2ccc3ccccc3c2)CC1	none | KCNK9 block conf inactive | Kir21 sel inactive | KCNK9 uninduced inactive
CC(C)COc1ccc(C(=S)N2CCCC2)cc1	none
COC(=O)c1sccc1NC(=S)N1CC(C)CC(C)C1 (stereo not drawn)	none | KCNK9 block conf inactive | Kir21 sel inactive | KCNK9 uninduced 27.5%
CCn1c2ccccc2c2cc(NC(=O)c3cccc(OC)c3)ccc21	KCNK9 block -11.9 | KCNK9 block conf 43.0% | Kir21 sel inactive | KCNK9 uninduced 35.5%
CCOC(=O)C1C(=O)C=C(c2ccc(C)cc2)CC1c1ccccc1 (stereo not drawn)	none
COC(=O)c1cn(CCOc2ccccc2F)c2ccccc12	KCNK9 block -11.1 | KCNK9 block conf 45.0% | Kir21 sel inactive | KCNK9 uninduced 43.5%
O=C(NNC(=S)NC1CCCCC1)c1ccccc1Br	none
COc1ccc(NC2CCCN(C(=O)c3cccc(N(C)C)c3)C2)cc1 (stereo not drawn)	none | KCNK9 block conf inactive | Kir21 sel inactive | KCNK9 uninduced inactive
